Reference: publication PMC8853703 (Chemical research in toxicology, 2021)

Experiments:
Type in all cases: cell-based, porcine
LLC-PK1 cells [1] = experiment: JC-10 mitochondrial transmembrane potential assay; details: for effect of cisplatin on ΔΨm: CDDP 20 μM alone
LLC-PK1 cells [2] = experiment: CM-H2DCFDA general reactive oxygen species quantitation assay; details: CDDP 20 μM alone, 24 h
Outline: (§1)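 LLC-PK1 cells (M199, 10% FBS, 1% PS; 37 °C, 5% CO2) were seeded at 1×10^4 cells/well overnight. Probe loading was 5 μM CM-H2DCFDA for 30 min (general ROS) or 2.5 μM MitoSOX Red for 10 min (mitochondrial superoxide), then 3 PBS washes. […] After PBS washes, fluorescence was read in PBS at Ex/Em 485/535 nm (DCF) or 510/580 nm (MitoSOX). Three independent experiments.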

LLC-PK1 cells [3] = experiment: MitoSOX Red mitochondrial superoxide detection assay; details: CDDP 20 μM alone, 24 h
Outline: as §1

caspase-9 = experiment: Caspase-9 activity assay; details: CDDP 20 μM alone, 24 h
Outline: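 Supernatant was mixed 1:1 with HEPES pH 7.4 caspase buffer (CHAPS, glycerol, EDTA, 10 mM DTT) holding 100 μM Ac-LEHD-pNA. Incubation was 90 min at 37 °C, read as absorbance at 400 nm, with activity normalised to BCA total protein.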

caspase-3 = experiment: Caspase-3 activity assay; details: CDDP 20 μM alone, 24 h

SMILES	ΔΨm with positive control (LLC-PK1 cells [1]; FCCP 10 μM)	effect of cisplatin on ΔΨm (LLC-PK1 cells [1]; 6 h)	effect of cisplatin on ΔΨm (LLC-PK1 cells [1]; 24 h)	effect of cisplatin on ΔΨm (LLC-PK1 cells [1]; 48 h)	effect of cisplatin on general ROS (LLC-PK1 cells [2])	effect of cisplatin on O2•− generated in mitochondria (LLC-PK1 cells [3])	effect of cisplatin on caspase-9 activity (caspase-9)	effect of cisplatin on caspase-3 activity (caspase-3)
N#CC(C#N)=NNc1ccc(OC(F)(F)F)cc1 [FCCP, Carbonyl cyanide-p-trifluoromethoxyphenylhydrazone]	depolarized ΔΨm							
N.N.[Cl][Pt][Cl] [cisplatin, cis-Diamminedichloroplatinum (II), reference compound]		not significantly affected	substantial loss of the ΔΨm	nearly complete gradient collapse	increased	increased	greatly elevated	greatly elevated
